Test results reported in ChEMBL document CHEMBL2146426, “Antitubercular nitrofuran isoxazolines with improved pharmacokinetic properties” (Bioorg Med Chem, 2012).
Converted amounts (≈) assume the structure as drawn.

Tests used:
[1] = Solubility of the compound at pH 7.4 after 18 hrs by UV spectrometry; type: physicochemical; settings: buffer, pH 7.4
In short: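 10 mM DMSO stocks diluted 100-fold in system solution buffer pH 7.4 and held 18 h at room temperature. Filtered, diluted 1:1 with isopropanol and measured by UV (230–500 nm). Compared against a 600-fold diluted reference in buffer/isopropanol. Triplicates.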

[2] = Half life in mouse liver microsomes; type: ADME, Microsome
In short: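 Mouse liver microsomes at 0.6381 mg/mL protein in 0.1 M potassium phosphate pH 7.4 with EDTA. Reaction started with NADPH regenerating system at 37°C; six time points including 0, triplicate wells. Quenched in cold acetonitrile with warfarin internal standard, analysed by LC–MS. Half-life from a first-order least-squares fit.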

[3] = Half life in human liver microsomes; type: ADME, Microsome
[4] = Apparent permeability of the compound from apical to basal side of human Caco2 cells at 50 umol/L after 2 hrs by UPLC/MS analysis; type: ADME, cell-based; settings: Caco-2
In short: (§1)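 Caco-2 monolayers grown 7 days on Transwell inserts, washed with HBSS/HEPES pH 7.4. Compound at 50 µmol/L added apically or basolaterally, then 2 h at 37°C. Receiver side sampled and quantified by UPLC/MS. Papp = (dQ/dt)/(A×C0), triplicates.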

[5] = Apparent permeability of the compound from basal to apical side of human Caco2 cells at 50 umol/L after 2 hrs by UPLC/MS analysis; type: ADME, cell-based; settings: Caco-2; in short: as §1
[6] = Plasma protein binding in mouse at 10 uM after 4 hrs by LC/MS analysis; type: ADME, cell-free; settings: read-out: PPB (converted)
In short: (§2)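 Compound at 10 µM (0.1% DMSO) in mouse or human plasma. Rapid equilibrium dialysis (MWCO 8K) against DPBS pH 7.4, 4 h at 37°C with orbital shaking. Both chambers matrix-matched, precipitated with acetonitrile containing warfarin internal standard, quantified by LC–MS. %Free = buffer/plasma × 100; %Bound = 100 − %Free.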

[7] = Plasma protein binding in human at 10 uM after 4 hrs by LC/MS analysis; type: ADME, cell-free; settings: read-out: PPB (converted); in short: as §2
[8] = test system: Staphylococcus aureus; experiment: Antibacterial activity against Staphylococcus aureus ATCC 29213 after overnight incubation by microbroth dilution technique; type: functional
In short: (§3)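 Two-fold serial broth dilutions per CLSI; inoculum about 10^5 CFU/mL; top final drug concentration 200 µg/mL; incubated aerobically overnight at 37°C. MIC read visually as the lowest concentration with no visible growth.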

[9] = test system: Streptococcus pyogenes; experiment: Antibacterial activity against Streptococcus pyogenes ATCC 700294 after overnight incubation by microbroth dilution technique; type: functional; in short: as §3
[10] = test system: Streptococcus pneumoniae; experiment: Antibacterial activity against Streptococcus pneumoniae DAW27 after overnight incubation by microbroth dilution technique; type: functional; in short: as §3
[11] = test system: Enterococcus faecalis; experiment: Antibacterial activity against Enterococcus faecalis ATCC 3186 after overnight incubation by microbroth dilution technique; type: functional; in short: as §3
[12] = test system: Bacillus subtilis; experiment: Antibacterial activity against Bacillus subtilis ATCC 23857 after overnight incubation by microbroth dilution technique; type: functional
In short: (§4)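 Non-mycobacterial strains: two-fold serial dilutions in broth by CLSI microbroth dilution. Inoculum about 10^5 cfu/mL; top final drug concentration 200 µg/mL. Aerobic incubation at 37°C overnight. MIC read visually as the lowest concentration with no visible growth.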

[13] = test system: Bacillus anthracis; experiment: Antibacterial activity against Bacillus anthracis Sterne 34F2 after overnight incubation by microbroth dilution technique; type: functional; in short: as §4
[14] = test system: Escherichia coli; experiment: Antibacterial activity against Escherichia coli K12 after overnight incubation by microbroth dilution technique; type: functional; settings: K-12; in short: as §4
[15] = Cmax in rat at 10 mg/kg, iv; type: ADME, organism-based; parameters: dose 10 mg/kg, route intravenous; settings: in vivo
In short: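 Rats (n=5) given 10 mg/kg IV via femoral vein catheter. Vehicle was 2% ethanol/saline or 30% DMSO/30% propylene glycol/20% PEG 3000/20% saline, depending on compound. Serial plasma sampled 0–48 h and assayed by LC-MS/MS after acetonitrile precipitation. Cmax read by visual inspection of the concentration–time curve.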

[16] = Volume of distribution in rat; type: ADME, organism-based; settings: in vivo
In short: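 Plasma concentration–time data from rats (n=5) after IV 10 mg/kg or oral 100 mg/kg. Samples taken 0.25–48 h and measured by LC-MS/MS. Non-compartmental analysis; Vd calculated as AUMC0-∞ × dose divided by the square of AUC0-∞.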

[17] = Drug excretion in rat urine; type: ADME; settings: read-out: Drug excretion
[18] = Cmax in Sprague-Dawley rat at 10 mg/kg, iv; type: ADME, organism-based; parameters: dose 10 mg/kg, route intravenous; settings: in vivo
In short: (§5)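 Rats, n=5, given 10 mg/kg IV via femoral vein catheter. Vehicle was 2% ethanol/saline or 30% DMSO/30% propylene glycol/20% PEG 3000/20% saline, depending on compound. Plasma sampled 0–48 h and urine collected in intervals to 48 h; both assayed by LC-MS/MS after acetonitrile precipitation. Non-compartmental analysis: CL = dose/AUC0-∞; fe = cumulative unchanged urinary amount/dose.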

[19] = AUC (0 to infinity) in Sprague-Dawley rat at 10 mg/kg, iv; type: ADME, organism-based; parameters: time infinity, dose 10 mg/kg, route intravenous; settings: plasma; in short: as §5
[20] = Half life in Sprague-Dawley rat at 10 mg/kg, iv; type: ADME, organism-based; parameters: dose 10 mg/kg, route intravenous; settings: in vivo; in short: as §5
[21] = Clearance in Sprague-Dawley rat at 10 mg/kg, iv; type: ADME, organism-based; parameters: dose 10 mg/kg, route intravenous; settings: in vivo; in short: as §5
[22] = Volume of distribution in Sprague-Dawley rat at 10 mg/kg, iv; type: ADME, organism-based; parameters: dose 10 mg/kg, route intravenous; settings: in vivo; in short: as §5
[23] = Drug excretion in Sprague-Dawley rat urine at 10 mg/kg, iv; type: ADME, organism-based; parameters: dose 10 mg/kg, route intravenous; settings: read-out: Drug excretion; in short: as §5
[24] = test system: Rattus norvegicus; experiment: Oral bioavailability in Sprague-Dawley rat at 100 mg/kg; type: ADME, organism-based; settings: in vivo
In short: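 Fasted rats, n=5, dosed 100 mg/kg by oral gavage. Vehicle was 2% methanol, 60:40 PEG 3000/water or 10% vitamin E TPGS, depending on compound. Plasma sampled to 48 h and assayed by LC-MS/MS. F = (AUCoral×DoseIV)/(AUCIV×Doseoral), referenced to 10 mg/kg IV.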

[25] = test system: Vero; experiment: Cytotoxicity against african green monkey Vero cells after 72 hrs by MTT assay; type: cell-based; settings: Chlorocebus sabaeus
In short: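 Vero cells in DMEM with 10% FBS, seeded at ~10% confluency and left to adhere overnight. Two-fold serial dilutions applied for 72 h at 37°C, 5% CO2. MTT read-out at 570 nm after overnight solubilization.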

[26] = test system: Rattus norvegicus; experiment: Toxicity in Sprague-Dawley rat assessed as seizures at 10 mg/kg, iv; type: organism-based; parameters: dose 10 mg/kg, route intravenous; settings: in vivo
In short: (§6)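 Observed during rat IV pharmacokinetic study (n=5). Single 10 mg/kg dose via femoral vein catheter, flushed with heparinized locking solution. Vehicle was 2% ethanol/saline or 30% DMSO/30% propylene glycol/20% PEG 3000/20% saline. Animals followed with serial blood sampling to 48 h.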

[27] = test system: Rattus norvegicus; experiment: Toxicity in Sprague-Dawley rat assessed as mortality at 10 mg/kg, iv; type: organism-based; parameters: dose 10 mg/kg, route intravenous; settings: in vivo; in short: as §6
[28] = test system: Rattus norvegicus; experiment: Toxicity in Sprague-Dawley rat assessed as mortality at 100 mg/kg, po; type: organism-based; parameters: dose 100 mg/kg, route oral; settings: in vivo
In short: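 Observed during rat oral pharmacokinetic study (n=5). Overnight-fasted animals, water ad libitum, received 100 mg/kg by oral gavage. Vehicle was compound-dependent: 2% methanol (sonicated), 60:40 PEG 3000/water, or 10% vitamin E TPGS. Animals followed with sampling to 48 h.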

## O=[N+]([O-])c1ccc(C2=NOC(c3ccc(N4CC[S+]([O-])CC4)cc3)C2)o1 (configuration not stated)
[1]
  solubility at 18 h: 28.9 µg/mL (≈ 77 µM)
[2]
  half-life: 52.2 min
[3]
  half-life: 272 min
[4]
  Papp A→B at 2 h, 50 µM: 24.2 ×10⁻⁶ cm/s
[5]
  Papp B→A at 2 h, 50 µM: 27.2 ×10⁻⁶ cm/s
[6]
  fraction unbound at 4 h, 10 µM: 0.178
[7]
  fraction unbound at 4 h, 10 µM: 0.223
[8]
  MIC: 6.25 µg/mL (≈ 16.6 µM)
[9]
  MIC: 50 µg/mL (≈ 133 µM)
[10]
  MIC: 50 µg/mL (≈ 133 µM)
[11]
  MIC: 100 µg/mL (≈ 266 µM)
[12]
  MIC: 6.25 µg/mL (≈ 16.6 µM)
[13]
  MIC: 12.5 µg/mL (≈ 33.3 µM)
[14]
  MIC: 100 µg/mL (≈ 266 µM)

## CC(=O)NC[C@H]1CN(c2ccc(N3CCOCC3)c(F)c2)C(=O)O1 [LINEZOLID]
[15]
  Cmax: 15000 ng/mL
[16]
  Vd: 0.72 L/kg
[17]
  dose excreted: 73%

## CN1CCN(c2ccc(C3CC(c4ccc([N+](=O)[O-])o4)=NO3)cc2)C(=O)C1 (configuration not stated)
[1]
  solubility at 18 h: 28.8 µg/mL (≈ 77.8 µM)
[6]
  fraction unbound at 4 h, 10 µM: 0.239
[7]
  fraction unbound at 4 h, 10 µM: 0.426
[8]
  MIC: 6.25 µg/mL (≈ 16.9 µM)
[9]
  MIC: 50 µg/mL (≈ 135 µM)
[10]
  MIC: 50 µg/mL (≈ 135 µM)
[11]
  MIC: 100 µg/mL (≈ 270 µM)
[12]
  MIC: 6.25 µg/mL (≈ 16.9 µM)
[13]
  MIC: 12.5 µg/mL (≈ 33.8 µM)
[14]
  MIC: 50 µg/mL (≈ 135 µM)
[18]
  Cmax: 1190 ng/mL
[19]
  AUC(0-inf): 960 ng·h/mL
[20]
  half-life: 36.6 min
[21]
  clearance: 194 mL/min/kg
[22]
  Vd: 3.1 L/kg
[23]
  dose excreted: 0.68%
[24]
  F: 58.3%
[25]
  IC50: 20.3 µg/mL (≈ 54.8 µM)
[26]
  Activity: Toxic
[27]
  Activity: Toxic
[28]
  Activity: Non-toxic

## O=[N+]([O-])c1ccc(C2=NOC(c3ccc(N4CCOCC4)cc3)C2)o1 (configuration not stated)
[4]
  Papp A→B at 2 h, 50 µM: 17.2 ×10⁻⁶ cm/s
[6]
  fraction unbound at 4 h, 10 µM: 0.036
[7]
  fraction unbound at 4 h, 10 µM: 0.038
[8]
  MIC: 6.25 µg/mL (≈ 18.2 µM)
[9]
  MIC: 25 µg/mL (≈ 72.8 µM)
[10]
  MIC: 50 µg/mL (≈ 146 µM)
[11]
  MIC: > 200 µg/mL
[12]
  MIC: 12.5 µg/mL (≈ 36.4 µM)
[13]
  MIC: 12.5 µg/mL (≈ 36.4 µM)
[14]
  MIC: > 200 µg/mL
[18]
  Cmax: 830 ng/mL
[19]
  AUC(0-inf): 1630 ng·h/mL
[20]
  half-life: 143 min
[21]
  clearance: 108 mL/min/kg
[22]
  Vd: 35 L/kg
[23]
  dose excreted: 0%
[24]
  F: 100%
[25]
  IC50: 2.9 µg/mL (≈ 8.45 µM)
[26]
  Activity: Non-toxic
[27]
  Activity: Non-toxic
[28]
  Activity: Non-toxic

## O=C1COCCN1c1ccc(C2CC(c3ccc([N+](=O)[O-])o3)=NO2)cn1 (configuration not stated)
[1]
  solubility at 18 h: 21.9 µg/mL (≈ 61.2 µM)
[2]
  half-life: 60.6 min
[3]
  half-life: 91.2 min
[4]
  Papp A→B at 2 h, 50 µM: 8.61 ×10⁻⁶ cm/s
[5]
  Papp B→A at 2 h, 50 µM: 45.7 ×10⁻⁶ cm/s
[6]
  fraction unbound at 4 h, 10 µM: 0.411
[7]
  fraction unbound at 4 h, 10 µM: 0.398
[8]
  MIC: 12.5 µg/mL (≈ 34.9 µM)
[10]
  MIC: 50 µg/mL (≈ 140 µM)
[11]
  MIC: > 200 µg/mL
[12]
  MIC: 12.5 µg/mL (≈ 34.9 µM)
[13]
  MIC: 25 µg/mL (≈ 69.8 µM)
[14]
  MIC: 25 µg/mL (≈ 69.8 µM)

## O=[N+]([O-])c1ccc(C2=NOC(c3ccc(N4CCSCC4)cc3)C2)o1 (configuration not stated)
[1]
  solubility at 18 h: 1.9 µg/mL (≈ 5.29 µM)
[2]
  half-life: 2.4 min
[3]
  half-life: 12.6 min
[4]
  Papp A→B at 2 h, 50 µM: 9.62 ×10⁻⁶ cm/s
[5]
  Papp B→A at 2 h, 50 µM: 11.4 ×10⁻⁶ cm/s
[6]
  fraction unbound at 4 h, 10 µM: 0.013
[7]
  fraction unbound at 4 h, 10 µM: 0.015
[9]
  MIC: > 200 µg/mL
[11]
  MIC: 100 µg/mL (≈ 278 µM)
[14]
  MIC: > 200 µg/mL
